Active and inactive are the calls of the source.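 How the source made its calls, unless noted: active means viability loss from added drug above about 55%, and viability with drug at most 40%, in both replicates (limit read from the data, passing the limit was not always enough); inconclusive means both conditions met in only one replicate; inactive means neither replicate meets both conditions.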
Key:
[1] = reduced viability of SK-BR-3 breast cancer cells – cell-based, 24 h, human, pilot screen (AID 572;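 active means viability at or below 10% of carrier control in both of two separate runs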;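 further: compound exposure lasted between 18 and 24 h rather than exactly 24 h; 100% = carrier-treated control wells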); conditions: SK-BR-3 viability, CellTiter-Glo luminescence, at 10 µM, stronger effect = lower value
[2] = HUVEC growth inhibition – cell-based, human, primary screen (AID 575;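 active means viability at or below 30% in both replicate assays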;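 further: 100% = median of untreated cell wells with 0.1% DMSO on each plate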); conditions: HUVEC proliferation, CellTiter-Glo luminescence, 72 h; at 10 µM; stronger effect = lower value
Procedure, shortened: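 System – primary HUVEC, no more than 12 passages · Medium – Low-serum (2% FBS) EBM, supplemented · Times – 72 h exposure, 37 °C, 5% CO2, 30 min RT equilibration · Measured by – luminescent ATP assay · Read-out – % viability relative to median vehicle-well signal on each plate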

[3] = H69AR cell proliferation blockers – human, duplicate replicates, primary screen (AID 580;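 active means viability at or under a set limit in both replicates, limit being median viability minus 3 SD, cut at about 48% in these data, passing the limit was not always enough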;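 further: 100% = mean luminescence of untreated wells and 0% = no signal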); conditions: H69AR lung tumor cells viability, ATP luminescence, 72 h; at 10 µM; stronger effect = lower value
[4] = MRP1 drug-resistance reversers in H69AR cells – cell-based, doxorubicin co-treatment, pilot screen (AID 601); conditions: CellTiter-Glo, 72 h, at 10 µM; for differential viability (reversal): stronger effect = higher value
[5] = yeast transport mutant growth inhibition pilot in 384-well plates, post-Golgi transport modulator project (AID 636; in the data active means inhibition above about 31%); conditions: absorbance 615 nm, about 18 h, stronger effect = higher value
[6] = growth suppression of yeast trafficking mutant, preliminary HTS, modulators of trafficking downstream of Golgi apparatus project, 1536-format plate, OD 615 nm (AID 637; in the data active means inhibition above about 30%); conditions: yeast transport mutant growth, absorbance 615 nm, 18 h; stronger effect = higher value
[7] = H69AR cells + 2 uM doxorubicin, measured here: viability with 2 uM doxorubicin, stronger effect = lower value
[8] = H69AR cells, compound alone cytotoxicity

## O=C(OC1CCc2ccccc2C1=O)c1ccccc1O (stereo unspecified)
[1]
  viability: 71% (inactive)
[2]
  viability: 106% (inactive)
[3]
  viability: 78.6% (inactive)
[4]; H69AR cells + 2 uM doxorubicin
  differential viability (reversal): -13.2% (inactive)
[4]; [7]
  viability: 91.8%
[4]; [8]
  viability: 78.6%
[5]
  inhibition: -1.33% (inactive)
[6]
  inhibition: -1.27% (inactive)

## CCOC(=O)c1nnc2ccnn2c1N
[1]
  viability: 74% (inactive)
[2]
  viability: 87.9% (inactive)
[3]
  viability: 109% (inactive)
[4]; H69AR cells + 2 uM doxorubicin
  differential viability (reversal): 1.61% (inactive)
[4]; [7]
  viability: 107%
[4]; [8]
  viability: 109%
[5]
  inhibition: -4.79% (inactive)
[6]
  inhibition: -2.91% (inactive)

## CN(C)C(=O)CN(C)S(=O)(=O)c1ccc(Cl)cc1
[1]
  viability: 139% (inactive)
[2]
  viability: 98.9% (inactive)
[3]
  viability: 97.9% (inactive)
[4]; H69AR cells + 2 uM doxorubicin
  differential viability (reversal): -6.11% (inactive)
[4]; [7]
  viability: 104%
[4]; [8]
  viability: 97.9%
[5]
  inhibition: -6.3% (inactive)
[6]
  inhibition: 1.82% (inactive)

## CCCN1Cc2cccc(C(=O)NCc3cccs3)c2C1=O
[1]
  viability: 86% (inactive)
[2]
  viability: 111% (inactive)
[3]
  viability: 90.6% (inactive)
[4]; H69AR cells + 2 uM doxorubicin
  differential viability (reversal): -0.255% (inactive)
[4]; [7]
  viability: 90.8%
[4]; [8]
  viability: 90.6%
[5]
  inhibition: -6% (inactive)
[6]
  inhibition: -1.45% (inactive)

## COc1ccc(-n2c(SCC(=O)N3CCCCC3C)nnc2-c2cccnc2)cc1 (stereo unspecified)
[1]
  viability: 87% (inactive)
[2]
  viability: 98.7% (inactive)
[3]
  viability: 102% (inactive)
[4]; H69AR cells + 2 uM doxorubicin
  differential viability (reversal): 10.5% (inactive)
[4]; [7]
  viability: 91.1%
[4]; [8]
  viability: 102%
[5]
  inhibition: -5.54% (inactive)
[6]
  inhibition: 2% (inactive)

## Cc1cccc(-n2ncc3c(NCc4cccs4)ncnc32)c1
[1]
  viability: 64% (inactive)
[2]
  viability: 61.8% (inactive)
[3]
  viability: 66.1% (inactive)
[4]; H69AR cells + 2 uM doxorubicin
  differential viability (reversal): -22.8% (inactive)
[4]; [7]
  viability: 88.9%
[4]; [8]
  viability: 66.1%
[5]
  inhibition: 26.2% (inactive)
[6]
  inhibition: 0.36% (inactive)

## O=C(Nc1nc(-c2cccs2)cs1)c1cccc(S(=O)(=O)N2CCCCC2)c1
[1]
  viability: 194% (inactive)
[2]
  viability: 67.2% (inactive)
[3]
  viability: 66.8% (inactive)
[4]; H69AR cells + 2 uM doxorubicin
  differential viability (reversal): -5.37% (inactive)
[4]; [7]
  viability: 72.2%
[4]; [8]
  viability: 66.8%
[5]
  inhibition: 3.9% (inactive)
[6]
  inhibition: 1.64% (inactive)

## CC(C)(Oc1ccc(CCNC(=O)c2ccc(Cl)cc2)cc1)C(=O)O
[1]
  viability: 95% (inactive)
[2]
  viability: 83.1% (inactive)
[3]
  viability: 105% (inactive)
[4]; H69AR cells + 2 uM doxorubicin
  differential viability (reversal): 8.17% (inactive)
[4]; [7]
  viability: 96.8%
[4]; [8]
  viability: 105%
[5]
  inhibition: -4.29% (inactive)
[6]
  inhibition: -0.67% (inactive)

## Cc1cc(C)nc(SCc2nnc(SCC(=O)Nc3ncc(C)s3)n2Cc2ccco2)n1
[1]
  viability: 91% (inactive)
[2]
  viability: 97.1% (inactive)
[3]
  viability: 90.4% (inactive)
[4]; H69AR cells + 2 uM doxorubicin
  differential viability (reversal): 7.87% (inactive)
[4]; [7]
  viability: 82.6%
[4]; [8]
  viability: 90.4%
[5]
  inhibition: -7.87% (inactive)
[6]
  inhibition: -5.09% (inactive)

## COc1ccc(S(=O)(=O)Nc2ccccc2OC)cc1C
[1]
  viability: 107% (inactive)
[2]
  viability: 93.8% (inactive)
[3]
  viability: 83.1% (inactive)
[4]; H69AR cells + 2 uM doxorubicin
  differential viability (reversal): -7.08% (inactive)
[4]; [7]
  viability: 90.2%
[4]; [8]
  viability: 83.1%
[5]
  inhibition: 0% (inactive)
[6]
  inhibition: 0.82% (inactive)

## Cc1cnc(C(=O)NCCc2ccc(S(=O)(=O)NC(=O)NC3CCCCC3)cc2)cn1
[1]
  viability: 94% (inactive)
[2]
  viability: 94.9% (inactive)
[3]
  viability: 89.3% (inactive)
[4]; H69AR cells + 2 uM doxorubicin
  differential viability (reversal): -16.6% (inactive)
[4]; [7]
  viability: 106%
[4]; [8]
  viability: 89.3%
[5]
  inhibition: 1.04% (inactive)
[6]
  inhibition: 2% (inactive)

## CCOc1cccc(C(=O)N(Cc2ccco2)C2CCS(=O)(=O)C2)c1 (stereo unspecified)
[1]
  viability: 96% (inactive)
[2]
  viability: 109% (inactive)
[3]
  viability: 97.6% (inactive)
[4]; H69AR cells + 2 uM doxorubicin
  differential viability (reversal): 8.11% (inactive)
[4]; [7]
  viability: 89.5%
[4]; [8]
  viability: 97.6%
[5]
  inhibition: -5.95% (inactive)
[6]
  inhibition: -1.09% (inactive)

## COc1cc2[nH]c3c(=O)n(CCN(C(C)C)C(C)C)cnc3c2cc1OC
[1]
  viability: 95% (inactive)
[2]
  viability: 99.1% (inactive)
[3]
  viability: 83.5% (inactive)
[4]; H69AR cells + 2 uM doxorubicin
  differential viability (reversal): -0.365% (inactive)
[4]; [7]
  viability: 83.9%
[4]; [8]
  viability: 83.5%
[5]
  inhibition: -6.89% (inactive)
[6]
  inhibition: 4.91% (inactive)

## Cc1ccccc1C(=O)NC1CCN(Cc2nnnn2CCc2ccccc2)CC1
[1]
  viability: 124% (inactive)
[2]
  viability: 112% (inactive)
[3]
  viability: 86.8% (inactive)
[4]; H69AR cells + 2 uM doxorubicin
  differential viability (reversal): -4.45% (inactive)
[4]; [7]
  viability: 91.3%
[4]; [8]
  viability: 86.8%
[5]
  inhibition: -5.19% (inactive)
[6]
  inhibition: 7.05% (inactive)

## Cc1ccc(-c2nnc3c4ccccc4c(C)nn23)cc1S(=O)(=O)N1CCN(C)CC1
[1]
  viability: 85% (inactive)
[2]
  viability: 78.6% (inactive)
[3]
  viability: 74% (inactive)
[4]; H69AR cells + 2 uM doxorubicin
  differential viability (reversal): -16.7% (inactive)
[4]; [7]
  viability: 90.7%
[4]; [8]
  viability: 74%
[5]
  inhibition: -5.2% (inactive)
[6]
  inhibition: 1.15% (inactive)

## C/C(Nc1cccc(F)c1)=C(/C#N)C(N)=O
[1]
  viability: 107% (inactive)
[2]
  viability: 122% (inactive)
[3]
  viability: 99.2% (inactive)
[4]; H69AR cells + 2 uM doxorubicin
  differential viability (reversal): 5.34% (inactive)
[4]; [7]
  viability: 93.9%
[4]; [8]
  viability: 99.2%
[5]
  inhibition: -4.32% (inactive)
[6]
  inhibition: -5.64% (inactive)

## Cc1oncc1C(=O)Nc1ccc(C(F)(F)F)cc1
[1]
  viability: 87% (inactive)
[2]
  viability: 69.8% (inactive)
[3]
  viability: 97.2% (inactive)
[4]; H69AR cells + 2 uM doxorubicin
  differential viability (reversal): 9.38% (inactive)
[4]; [7]
  viability: 87.8%
[4]; [8]
  viability: 97.2%
[5]
  inhibition: -1.69% (inactive)
[6]
  inhibition: -0.83% (inactive)

— PubChem BioAssay
